The results in this text go back to ChEMBL document CHEMBL1140675, “Discovery of a novel class of benzazepinone Na(v)1.7 blockers: potential treatments for neuropathic pain” (Bioorg Med Chem Lett, 2007).

Data set [1] addresses Voltage-dependent L-type calcium channel subunit alpha-1C (Homo sapiens, UniProt Q13936). Nature of the data set: Displacement of [3H]diltiazem from human Cav1.2 expressed in HEK293 cells. It is filed as cell-based. In outline: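 Cav1.2 binding assay measuring displacement of 3H-diltiazem.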
The subject of data set [2] is Rattus norvegicus. Nature of the data set: Blockade of spontaneous neuronal firing in rat peripheral axotomy model at 2 mg/kg, iv after 60 mins. Conditions: 1 h. It is filed as functional. A digest of the protocol:
(§1)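 Iv infusion given after baseline spontaneous firing frequency was established; firing frequency then recorded for 60 min post-dose, with % inhibition at 10, 30 and 60 min; n = 6.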

Data set [3] is described as follows: Cmax in rat at 1.0 mg/kg, iv or 3.0 mg/kg, po. Type of data set: ADME, organism-based. Conditions: in vivo.
In data set [4] the test system is Rattus norvegicus. The data set can be described thus: Reversal of allodynia in rat spinal nerve ligation model at 10 mg/kg, po after 2 hrs. It is filed as functional. A digest of the protocol:
(§2)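 L5 spinal nerve ligated and transected in rats to induce neuropathy; tactile allodynia measured with calibrated Von Frey filaments before and 1 week after surgery. Rats with significant allodynia were dosed orally and % reversal of allodynia determined at 2 and 4 h post-dose; n = 8.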

The nature of data set [5]: Half life in rat at 1.0 mg/kg, iv or 3.0 mg/kg, po. It is filed as ADME, organism-based. Conditions: in vivo.
The nature of data set [6]: Cmax in dog at 0.38 mg/kg, iv or 1.5 mg/kg, po. The following applies: in vivo. It is filed as ADME, organism-based, Canis lupus familiaris.
A short description of data set [7]: Bioavailability in rat at 3.0 mg/kg, po. It is filed as ADME, organism-based. Conditions: in vivo.
A further data set deals with hERG (KCNH2) (Homo sapiens, UniProt Q12809). Nature of the data set: Displacement of [35S]-MK0499 from human ERG receptor expressed in HEK293 cells at 10 uM. It is filed as cell-based. Conditions: HEK293 cells expressing human ERG, probe [35S]-MK0499. A digest of the protocol: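 Binding assay measuring displacement of radiolabelled ligand (35S-MK-0499 for hERG; 3H-diltiazem for Cav1.2); % inhibition at 10 µM test compound.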

A short description of data set [8]: Plasma clearance in dog at 0.38 mg/kg, iv or 1.5 mg/kg, po. It is filed as ADME, organism-based, Canis lupus familiaris.
Data set [9] addresses T1, Sodium channel protein type 9 subunit alpha (Homo sapiens, UniProt Q15858). Nature of the data set: Binding affinity at human inactive state Nav1.7 by whole cell electrophysiology.
Data set [10] can be described thus: Bioavailability in dog at 1.5 mg/kg, po. Type of data set: ADME, organism-based, Canis lupus familiaris. Conditions: in vivo.
Data set [11] concerns Rattus norvegicus. The data set can be described thus: Blockade of spontaneous neuronal firing in rat peripheral axotomy model at 2 mg/kg, iv after 30 mins. It is filed as functional. The following applies: 0.5 h. In outline: as §1
The target of data set [12] is T1, Sodium channel protein type 9 subunit alpha. The data set can be described thus: Blockade of human Nav1.7 by FRET assay. A digest of the protocol:
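Functional membrane-potential assay of channel block on human Nav1.7; read-out is FRET between two membrane-associated dyes; IC50 in nM.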

Data set [13] concerns Rattus norvegicus. The data set can be described thus: Blockade of spontaneous neuronal firing in rat peripheral axotomy model at 2 mg/kg, iv after 10 mins. It is filed as functional. In outline:
as §1

Data set [14] is described as follows: Plasma clearance in rat at 1.0 mg/kg, iv or 3.0 mg/kg, po. Type of data set: ADME, organism-based.
In data set [15] the test system is Rattus norvegicus. The data set can be described thus: Reversal of allodynia in rat spinal nerve ligation model at 10 mg/kg, po after 4 hrs. Type of data set: functional. In outline: as §2
The nature of data set [16]: Half life in dog at 0.38 mg/kg, iv or 1.5 mg/kg, po. It is filed as ADME, organism-based, Canis lupus familiaris. The following applies: in vivo.

T1 sequence (Q15858 whole entry): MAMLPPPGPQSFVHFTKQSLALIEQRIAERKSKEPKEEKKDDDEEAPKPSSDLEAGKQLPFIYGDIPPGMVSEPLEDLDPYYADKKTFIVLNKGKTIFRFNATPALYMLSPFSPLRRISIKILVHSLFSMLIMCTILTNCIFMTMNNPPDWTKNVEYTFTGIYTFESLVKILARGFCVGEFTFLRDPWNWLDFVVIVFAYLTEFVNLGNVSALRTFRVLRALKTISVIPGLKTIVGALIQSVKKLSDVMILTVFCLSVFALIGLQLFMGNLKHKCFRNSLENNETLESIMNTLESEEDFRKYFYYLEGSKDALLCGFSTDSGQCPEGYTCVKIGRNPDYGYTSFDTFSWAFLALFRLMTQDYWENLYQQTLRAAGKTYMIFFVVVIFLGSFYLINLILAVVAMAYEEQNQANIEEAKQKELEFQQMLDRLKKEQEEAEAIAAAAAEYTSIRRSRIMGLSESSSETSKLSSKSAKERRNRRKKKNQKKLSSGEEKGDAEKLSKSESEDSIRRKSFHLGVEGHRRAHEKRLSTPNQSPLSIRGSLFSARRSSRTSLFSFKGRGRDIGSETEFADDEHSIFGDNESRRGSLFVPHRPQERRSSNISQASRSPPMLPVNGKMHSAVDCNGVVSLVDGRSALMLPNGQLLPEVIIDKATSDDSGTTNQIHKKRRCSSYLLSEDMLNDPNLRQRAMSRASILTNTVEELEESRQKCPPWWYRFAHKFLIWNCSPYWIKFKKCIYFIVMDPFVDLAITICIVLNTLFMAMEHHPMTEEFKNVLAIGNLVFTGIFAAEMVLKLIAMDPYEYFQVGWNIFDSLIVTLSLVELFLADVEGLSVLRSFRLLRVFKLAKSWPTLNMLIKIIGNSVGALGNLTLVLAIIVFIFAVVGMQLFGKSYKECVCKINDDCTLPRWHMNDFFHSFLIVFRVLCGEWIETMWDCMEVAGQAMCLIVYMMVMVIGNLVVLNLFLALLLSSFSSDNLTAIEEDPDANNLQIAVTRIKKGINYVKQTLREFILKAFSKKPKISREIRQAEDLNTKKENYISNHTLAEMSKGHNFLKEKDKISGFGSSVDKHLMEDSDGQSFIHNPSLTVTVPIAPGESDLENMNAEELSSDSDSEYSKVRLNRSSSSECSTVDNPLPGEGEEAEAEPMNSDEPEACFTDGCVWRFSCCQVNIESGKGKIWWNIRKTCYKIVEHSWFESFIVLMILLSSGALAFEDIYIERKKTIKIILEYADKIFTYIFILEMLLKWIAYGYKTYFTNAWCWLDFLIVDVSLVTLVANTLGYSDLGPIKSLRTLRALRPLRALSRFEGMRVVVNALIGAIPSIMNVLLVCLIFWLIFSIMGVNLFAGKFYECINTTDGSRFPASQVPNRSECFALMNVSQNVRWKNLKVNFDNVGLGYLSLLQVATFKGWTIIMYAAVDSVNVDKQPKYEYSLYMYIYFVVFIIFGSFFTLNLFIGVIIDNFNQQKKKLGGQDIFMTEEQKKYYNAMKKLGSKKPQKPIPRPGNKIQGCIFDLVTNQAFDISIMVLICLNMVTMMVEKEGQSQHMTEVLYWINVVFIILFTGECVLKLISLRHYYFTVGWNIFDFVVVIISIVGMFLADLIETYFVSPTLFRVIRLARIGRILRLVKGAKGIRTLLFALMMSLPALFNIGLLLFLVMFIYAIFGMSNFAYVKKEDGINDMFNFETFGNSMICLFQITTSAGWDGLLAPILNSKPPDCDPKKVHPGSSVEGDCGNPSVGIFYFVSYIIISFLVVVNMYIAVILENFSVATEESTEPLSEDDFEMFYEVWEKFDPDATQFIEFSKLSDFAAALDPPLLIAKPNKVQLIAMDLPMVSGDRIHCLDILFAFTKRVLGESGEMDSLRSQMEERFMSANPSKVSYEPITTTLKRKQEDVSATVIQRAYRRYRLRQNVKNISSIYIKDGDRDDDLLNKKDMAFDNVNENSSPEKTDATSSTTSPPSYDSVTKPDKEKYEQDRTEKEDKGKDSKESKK
Sequence of Voltage-dependent L-type calcium channel subunit alpha-1C (Q13936 whole entry): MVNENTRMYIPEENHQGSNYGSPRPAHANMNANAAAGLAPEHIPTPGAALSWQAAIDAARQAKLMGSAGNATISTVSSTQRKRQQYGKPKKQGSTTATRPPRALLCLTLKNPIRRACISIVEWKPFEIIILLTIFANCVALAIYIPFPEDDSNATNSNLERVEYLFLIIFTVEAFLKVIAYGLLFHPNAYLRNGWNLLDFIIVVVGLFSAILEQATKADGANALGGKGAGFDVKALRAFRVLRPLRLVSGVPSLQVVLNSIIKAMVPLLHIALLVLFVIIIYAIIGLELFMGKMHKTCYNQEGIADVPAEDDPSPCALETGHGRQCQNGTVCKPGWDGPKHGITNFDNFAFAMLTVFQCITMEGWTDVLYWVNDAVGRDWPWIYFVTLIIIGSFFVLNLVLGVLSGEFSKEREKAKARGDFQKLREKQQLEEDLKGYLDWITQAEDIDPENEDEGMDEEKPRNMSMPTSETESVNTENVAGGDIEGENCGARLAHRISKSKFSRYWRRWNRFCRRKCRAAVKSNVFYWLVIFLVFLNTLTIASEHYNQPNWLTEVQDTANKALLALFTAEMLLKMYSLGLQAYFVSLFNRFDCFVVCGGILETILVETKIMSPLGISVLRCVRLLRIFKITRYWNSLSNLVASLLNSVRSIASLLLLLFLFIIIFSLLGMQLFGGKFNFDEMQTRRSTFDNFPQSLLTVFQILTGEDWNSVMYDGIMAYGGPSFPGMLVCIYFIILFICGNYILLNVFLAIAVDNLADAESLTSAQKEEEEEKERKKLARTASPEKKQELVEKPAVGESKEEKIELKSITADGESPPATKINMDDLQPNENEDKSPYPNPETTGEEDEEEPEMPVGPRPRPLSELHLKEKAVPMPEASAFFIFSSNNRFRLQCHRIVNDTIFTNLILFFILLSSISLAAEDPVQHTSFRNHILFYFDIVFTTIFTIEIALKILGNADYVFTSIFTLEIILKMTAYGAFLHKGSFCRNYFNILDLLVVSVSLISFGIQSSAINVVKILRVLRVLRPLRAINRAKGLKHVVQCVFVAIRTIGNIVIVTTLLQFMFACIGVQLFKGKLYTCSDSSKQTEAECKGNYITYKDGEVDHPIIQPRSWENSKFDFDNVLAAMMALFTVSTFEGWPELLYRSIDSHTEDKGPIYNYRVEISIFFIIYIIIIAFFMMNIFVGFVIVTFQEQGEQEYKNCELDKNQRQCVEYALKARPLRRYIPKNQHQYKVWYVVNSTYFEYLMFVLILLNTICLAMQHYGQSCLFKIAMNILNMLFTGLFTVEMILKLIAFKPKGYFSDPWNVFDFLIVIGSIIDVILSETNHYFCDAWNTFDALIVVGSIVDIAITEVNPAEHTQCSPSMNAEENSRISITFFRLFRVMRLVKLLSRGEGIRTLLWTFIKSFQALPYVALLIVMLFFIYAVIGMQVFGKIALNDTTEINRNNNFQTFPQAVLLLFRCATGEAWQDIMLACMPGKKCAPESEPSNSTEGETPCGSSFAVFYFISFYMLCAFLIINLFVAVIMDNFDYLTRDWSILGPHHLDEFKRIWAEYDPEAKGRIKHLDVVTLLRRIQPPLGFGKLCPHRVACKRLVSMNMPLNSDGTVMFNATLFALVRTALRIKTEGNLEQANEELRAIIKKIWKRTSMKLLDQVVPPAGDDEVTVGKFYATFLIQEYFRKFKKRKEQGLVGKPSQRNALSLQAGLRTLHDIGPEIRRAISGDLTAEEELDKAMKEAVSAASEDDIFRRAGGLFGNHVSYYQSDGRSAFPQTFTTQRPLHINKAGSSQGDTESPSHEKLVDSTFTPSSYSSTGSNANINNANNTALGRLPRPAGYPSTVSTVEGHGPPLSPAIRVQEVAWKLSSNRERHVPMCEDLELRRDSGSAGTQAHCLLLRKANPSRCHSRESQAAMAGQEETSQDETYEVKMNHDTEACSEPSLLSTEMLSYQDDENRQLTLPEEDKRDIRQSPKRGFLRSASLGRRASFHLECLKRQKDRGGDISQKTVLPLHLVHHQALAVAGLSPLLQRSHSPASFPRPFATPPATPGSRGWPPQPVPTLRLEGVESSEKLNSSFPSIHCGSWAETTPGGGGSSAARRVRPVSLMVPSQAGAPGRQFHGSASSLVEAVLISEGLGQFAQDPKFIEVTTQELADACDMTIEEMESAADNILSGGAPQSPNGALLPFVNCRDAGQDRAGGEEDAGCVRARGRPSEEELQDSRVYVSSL

As for `CC(C)N1C(=O)[C@H](NC(=O)[C@@H](Cc2ccccc2OC(F)(F)F)NC(=O)OC(C)(C)C)CCc2ccccc21`, the IC50 in data set [1] was 3500 nM; in data set [12], 35 nM. Further, the inhibition in vivo at 2 mg/kg with Rattus norvegicus [2] is 93%; with Rattus norvegicus [11] it was 100%; in the data set with Rattus norvegicus [13], 100%. Also, the values for the Cmax in [3] and in data set [6] were 300 nM and 70 nM, respectively. For the same compound, the values for the Activity with Rattus norvegicus [4] and in the data set with Rattus norvegicus [15] were 43% and 40%, respectively. For the same compound, the half-life in data set [5] was 2.3 h; in data set [16] it was 4.2 h. In addition, the bioavailability in [7] came out at 24%; in [10], 9%. On hERG (KCNH2), this compound came in with an inhibition at 10 µM of 18%. Also, the clearance in [8] turned out to be 15 mL/min/kg; in data set [14], 24 mL/min/kg. In data set [9], this compound displayed a Ki of 40 nM.
